Only some compounds are listed: those with a hit (about 1.5% of all), similar ones and a draw of the others.
HDAC3 inh: HDAC3 deacetylase inhibitors, primary screen, biochemical, fluorescence, cell-free homogeneous | AID 2718, 2010 | inhibition, % at 8.3 µM | 320,000 tested, 0.15% active | recombinant HDAC3, fluorogenic peptide/trypsin coupled; in the data active means inhibition above about 26%, passing the limit was not always enough
DSG3 Ab inh: inhibitors of pemphigus antibody binding to DSG3, primary screen, biochemical, bead-based, flow cytometry, scFv-GFP. AID 588358, 2011. Desmoglein-3 (Homo sapiens), P32926. DSG3-coupled beads, scFv-anti-DSG3-GFP binding; hits give low values. binding (percent of control), % at 10 µM. 310,000 tested, 0.48% active;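 active means binding more than 3 SD below its plate's average and above zero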;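 further: hits lower antibody fragment binding to DSG3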
T cell modulator: modulators of CD8 T cell-vesicle binding, primary screen, mouse 2C CD8+ T cells, flow cytometry. AID 2052, 2009. response (vesicle binding), % at 7 µM. 2C CD8+ T cell-vesicle binding; hits give low values. 330,000 tested, 0.068% active;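 active means response, share of CD8 T cells binding vesicles, and their 90th percentile fluorescence all below set limits, cut at about 80% in these data, passing the limit was not always enough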;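 further: values below 100% mean blocked vesicle binding to the CD8+ T cells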
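Material: 2C TCR transgenic mouse naive CD8+ T cells, MACS-purified. Also added: QL9-charged Drosophila Ld/ICAM-1/B7-1 vesicles. Timing: binding 1.5 h at 37 °C. Measured by: high-throughput flow cytometry with anti-B7-1 and anti-CD8 staining. Read-out: percent CD8+ FL2 mean versus row control. Controls: Unloaded micro-vesicles (low), QL9 vesicles with 0.7% DMSO (high).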
LANA-H2A inh: blockers of LANA interaction with H2A/H2B – biochemical, FP readout, HTS, primary screen | Protein LANA1 (Human herpesvirus 8 type P (isolate GK18)), Q9QR71 | inhibition, % (no concentration beside the values) | 320,000 tested, 0.6% active | cell-free LANA-H2A/H2B peptide, fluorescence polarization; in the data active means inhibition mostly above about 10%, no sharp cut-off; inactive means mostly below about 6.7%
Target sequence (Q9QR71 whole entry, looked up): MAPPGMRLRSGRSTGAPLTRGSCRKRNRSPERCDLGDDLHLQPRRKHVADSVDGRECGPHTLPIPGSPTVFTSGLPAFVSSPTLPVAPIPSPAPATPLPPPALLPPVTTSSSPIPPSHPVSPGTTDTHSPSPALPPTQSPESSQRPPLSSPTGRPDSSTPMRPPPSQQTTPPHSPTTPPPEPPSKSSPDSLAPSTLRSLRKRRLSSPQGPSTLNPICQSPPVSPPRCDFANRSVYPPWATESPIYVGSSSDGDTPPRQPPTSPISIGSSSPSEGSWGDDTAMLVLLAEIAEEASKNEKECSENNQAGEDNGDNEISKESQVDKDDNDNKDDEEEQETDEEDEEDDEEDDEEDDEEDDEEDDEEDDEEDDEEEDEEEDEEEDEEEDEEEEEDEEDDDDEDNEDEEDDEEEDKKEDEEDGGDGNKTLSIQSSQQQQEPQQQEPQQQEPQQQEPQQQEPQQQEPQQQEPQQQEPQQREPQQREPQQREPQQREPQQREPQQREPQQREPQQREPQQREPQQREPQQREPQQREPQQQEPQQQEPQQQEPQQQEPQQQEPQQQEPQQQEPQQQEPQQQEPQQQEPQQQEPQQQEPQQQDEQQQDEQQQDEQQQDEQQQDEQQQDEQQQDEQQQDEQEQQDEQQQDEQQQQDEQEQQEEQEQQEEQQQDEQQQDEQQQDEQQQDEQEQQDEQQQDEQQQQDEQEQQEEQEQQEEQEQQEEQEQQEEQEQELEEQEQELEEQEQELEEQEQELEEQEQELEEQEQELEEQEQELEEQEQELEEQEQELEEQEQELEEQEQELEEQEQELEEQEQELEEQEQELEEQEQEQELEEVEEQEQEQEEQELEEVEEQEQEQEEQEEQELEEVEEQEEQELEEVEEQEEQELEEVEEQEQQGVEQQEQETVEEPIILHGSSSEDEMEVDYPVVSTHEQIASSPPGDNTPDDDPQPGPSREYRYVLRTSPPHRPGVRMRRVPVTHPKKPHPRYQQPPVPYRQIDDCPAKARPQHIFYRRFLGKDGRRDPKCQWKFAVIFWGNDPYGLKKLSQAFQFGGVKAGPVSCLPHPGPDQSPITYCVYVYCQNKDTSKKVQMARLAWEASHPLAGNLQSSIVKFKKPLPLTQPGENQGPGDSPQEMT
Arr AP2 block: inhibitors of beta-arrestin/AP2 binding, primary screen, biochemical, GPCR trafficking, flow cytometry; FITC-arrestin peptide / GST-AP2 beads; AP2 beta2 appendage carries R879A mutation; inhibition, % at 10 µM; 340,000 tested, 0.31% active; beta-arrestin 1 C-terminal peptide binding to AP2 beta2-adaptin appendage (human);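 active means inhibition above a set limit, near 3 SD of compounds lacking own fluorescence, cut at about 54% in these data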
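System: GST-AP2 R879A glutathione beads. Medium: PBS with 0.05% Tween 20 and 0.1% BSA. Also added: FITC-arrestin peptide, 50 nM. Incubation: 12 min plus 1 h, RT. Measured by: high-throughput flow cytometry of beads, ex 488, em 535 nm. Evaluation: percent drop in bead-associated FITC signal.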
Hits are given with their value.

Results for CC(C)(C)Nc1nc2nonc2nc1NC(C)(C)C ?
HDAC3 inh: inactive; DSG3 Ab inh: inactive; T cell modulator: 0.0; LANA-H2A inh: inactive; Arr AP2 block: inactive

What do the screens show for `Cc1n[nH]c(=O)c2c(NC(=O)CSc3nn(-c4ccc(F)cc4)c(=S)s3)oc(C)c12`?
HDAC3 inh: 44.8; DSG3 Ab inh: inactive; T cell modulator: inactive; LANA-H2A inh: inactive; Arr AP2 block: inactive

What do the screens show for `O=C1C(Cl)=C(N2CCC(C(=O)O)CC2)C(=O)c2ccccc21`?
DSG3 Ab inh: inactive; T cell modulator: inactive; LANA-H2A inh: inactive; Arr AP2 block: inactive

Results for O=C(O)CP(=O)(O)O ?
HDAC3 inh: inactive; T cell modulator: inactive; LANA-H2A inh: 7.2; Arr AP2 block: inactive

How did Cc1[nH]c(-c2ccco2)nc1C(=O)O do in these assays?
HDAC3 inh: inactive; DSG3 Ab inh: inactive; T cell modulator: inactive; LANA-H2A inh: 15; Arr AP2 block: inactive

How did Oc1ccc(/C=N/Nc2nc(-c3cccnc3)nc3ccccc23)c(O)c1 do in these assays?
HDAC3 inh: inactive; DSG3 Ab inh: 78; T cell modulator: inactive; LANA-H2A inh: inactive; Arr AP2 block: inactive

How did COc1cc(OC)c(C2CC(=O)N3CN(c4ccc(C)cc4)CSC3=C2C#N)cc1OC (stereo not drawn) do in these assays?
HDAC3 inh: inactive; DSG3 Ab inh: inactive; T cell modulator: inactive; LANA-H2A inh: inactive; Arr AP2 block: inactive

Results for C[C@H](CO)N1C[C@H](C)[C@@H](CN(C)Cc2ccccc2)Oc2ccc(NC(=O)CCCCCC(=O)Nc3ccccc3N)cc2C1=O ?
HDAC3 inh: 75; DSG3 Ab inh: inactive; T cell modulator: inactive; LANA-H2A inh: inactive; Arr AP2 block: inactive

What do the screens show for `CCC(C)N(C)C(=O)c1cc2ccccc2c(-c2ccccc2Cl)n1` (stereo not drawn)?
HDAC3 inh: inactive; DSG3 Ab inh: 20; T cell modulator: inactive; LANA-H2A inh: inactive; Arr AP2 block: inactive

How did C[C@@H](C(=O)OCC(=O)c1ccccc1)N1C(=O)C2CCCCC2C1=O (stereo partly drawn) do in these assays?
HDAC3 inh: inactive; T cell modulator: inactive; LANA-H2A inh: inactive; Arr AP2 block: inactive

Results for O=C(c1cccc(F)c1)N1CCCc2ccccc21 ?
HDAC3 inh: inactive; DSG3 Ab inh: inactive; T cell modulator: inactive; LANA-H2A inh: inactive; Arr AP2 block: inactive

Results for Cc1c(C(=O)Nc2ccc(OCc3ccccc3)cc2)cccc1[N+](=O)[O-] ?
HDAC3 inh: inactive; DSG3 Ab inh: 39; T cell modulator: inactive; LANA-H2A inh: inactive; Arr AP2 block: inactive

Results for COc1ccc(C2CC(=O)C=C3c4ccc(OC)cc4CCC32)cc1 (stereo not drawn) ?
DSG3 Ab inh: 84.0

Results for COc1ccc(C(=O)CCC(C)(C)[N+](=O)[O-])cc1OC ?
HDAC3 inh: inactive; T cell modulator: 60; LANA-H2A inh: inactive; Arr AP2 block: inactive

What do the screens show for `CCc1nnc(NC(=O)CCC(=O)N2CCN(Cc3cc(F)ccc3OC)CC2)s1`?
HDAC3 inh: inactive; DSG3 Ab inh: inactive; T cell modulator: inactive; LANA-H2A inh: inactive; Arr AP2 block: inactive

How did COc1ccc2c(c1)c(=O)oc1cc3occ(C(C)(C)C)c3cc12 do in these assays?
HDAC3 inh: inactive; DSG3 Ab inh: inactive; T cell modulator: inactive; LANA-H2A inh: 12.1; Arr AP2 block: inactive

Results for O=c1oc(-c2ccco2)nc2c1cnn2-c1ccccc1 ?
HDAC3 inh: 62; T cell modulator: inactive; LANA-H2A inh: inactive; Arr AP2 block: inactive

How did COc1ccc(-c2cc(C(=O)NCCc3ccccc3)no2)cc1OC do in these assays?
HDAC3 inh: inactive; DSG3 Ab inh: 74.8; T cell modulator: inactive; LANA-H2A inh: inactive; Arr AP2 block: inactive

How did Cc1c(C(=O)Nc2ccc(C(=O)Nc3ccccc3)cc2)cccc1[N+](=O)[O-] do in these assays?
HDAC3 inh: inactive; DSG3 Ab inh: inactive; T cell modulator: inactive; LANA-H2A inh: inactive; Arr AP2 block: inactive

How did Cn1c(N)c(C(=O)COC(=O)c2ccnc3ccccc23)c(=O)n(C)c1=O do in these assays?
HDAC3 inh: inactive; DSG3 Ab inh: inactive; LANA-H2A inh: inactive; Arr AP2 block: inactive

How did CC(C)(C)c1nnc(SCC(=O)Nc2ccc(N3CCCCC3)cc2)n1N do in these assays?
HDAC3 inh: inactive; DSG3 Ab inh: inactive; T cell modulator: inactive; LANA-H2A inh: active; Arr AP2 block: inactive

Screening data: PubChem, several laboratories
